Screening results deposited in PubChem BioAssay by several laboratories.
PABP polyA inh: blocks human PABP binding to poly(A) RNA | P11940 | calls only at 35 µM | AID 2014 | fluorescence polarization | 290,000 compounds, 1% hits;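 also: calls also rest on retests at 20 µM and on dose response follow-up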
eIF4H FP inh: inhibitors of RNA binding by human eIF4H | Q15056 | eIF4H fluorescence polarization binding assay | inhibition, % at 35 µM | 290,000 compounds, 0.94% hits;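 also: calls also rest on retests at 20 µM and on dose response follow-up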
IMP-1 inh: inhibitors of Pseudomonas aeruginosa IMP-1 metallo-beta-lactamase | purified IMP-1, nitrocefin hydrolysis, epi-absorbance fluorescence | inhibition, % at 5.6 µM | 290,000 compounds, 0.45% hits;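 active = inhibition above the mean plus 3 SD of all compounds in the same screening run, cut at about 4.5% in these data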;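 also: 0% = IMP-1 with DMSO and 100% = DMSO wells lacking enzyme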
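Assay system: purified recombinant IMP-1 beta-lactamase. Input: IMP-1 0.2 nM before substrate addition. Buffer or medium: Zinc- and detergent-supplemented HEPES buffer, pH 7.1. Schedule: 25 °C, 15 min preincubation, 25 min reaction. Signal: Epi-absorbance fluorescence, 480 nm excitation, 530 nm emission. Evaluation: percent inhibition from optical density relative to buffer-blank wells.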
PABP1 MLLE inh: blocks PAM2 peptide binding to the PABP1 MLLE domain; 360,000 compounds, 0.36% hits; P11940; inhibition, % at 20 µM; AID 588489; GST-MLLE / FITC-PAM2 fluorescence polarization; in the data active = inhibition above about 35%, passing the limit was not always enough;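 also: plate controls were DMSO wells with GST-MLLE for no effect and wells lacking GST-MLLE protein for full effect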
VIM-2 inhibitor: blocks Pseudomonas aeruginosa VIM-2 metallo-beta-lactamase | purified VIM-2, nitrocefin hydrolysis, epi-absorbance fluorescence | inhibition, % at 5.6 µM | 290,000 compounds, 0.89% hits | AID 1527;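 active = inhibition above the mean of all tested compounds plus 3 SD, cutoff set per screening run, cut at about 7.5% in these data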;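 also: red hydrolysis product quenches plate fluorescence so inhibitors raise well fluorescence; 0% = enzyme with DMSO and 100% = DMSO without enzyme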
* = called active by the depositor; i = inactive; u = inconclusive; x = not tested or not shown; + = active, no number. In the library only some 2.2% were active in any assay of this set; here they are far more common. Unless noted, no rule for the calls is given here.

SMILES | PABP polyA inh | eIF4H FP inh | IMP-1 inh | PABP1 MLLE inh | VIM-2 inhibitor
O=C(/N=C1\NC(=O)C(F)(C(F)(F)F)S1)NC1CCCCC1 (stereo unspecified) | i | 122* | x | -7 | x
Cc1ccc(-c2nnc(SCC(=O)N(C)C)nc2-c2ccc(C)cc2)cc1 | i | -7 | -3 | -10 | -2
CN(C)c1ccc(N/C=C/C(=O)c2ccc(F)cc2)cc1 | + | 47* | -3 | -69 | -3
NC(=O)c1cc(S(=O)(=O)NCc2cccs2)cs1 | i | 5 | -3 | -10 | 0
CCCc1nc2sc(C(=O)OCC)c(N)c2c2c1COC(C)(C)C2 | i | -3 | 6.2* | 0 | -1
Cc1ccccc1-c1nc(S(=O)(=O)c2ccccc2)c(N2CCCC2)o1 | x | x | x | 42* | x
CCN1C(N(C)CCc2cccs2)=N[C@@H](c2ccccc2)C(C(=O)OC)=C1C | + | 0 | -2 | -101 | 2
Cc1cc(O)c(C)c(O)c1/C=N/NC(=O)c1cccnc1 | i | 4 | -4 | 5 | -3
Cc1cccc(NC(=O)C2C(c3ccccc3)C2(Cl)Cl)c1 (stereo unspecified) | i | -3 | -1 | 1 | -6
CCOC(=O)c1c(-c2ccc(C)o2)csc1NC(=O)CSc1nncs1 | i | 28 | -6 | 38 | -4
CCCC(=O)NC(=S)Nc1sc2c(c1C(N)=O)CCC2 | + | 91 | 0 | 14 | 0
Cc1ccsc1/C=N/NC(=O)CNC(=O)c1cccc([N+](=O)[O-])c1C | i | 6 | -3 | 0 | 0
Cc1cc(NC(=O)NC2CC(=O)N(c3ccc4c(c3)OCCO4)C2)no1 (stereo unspecified) | i | 1 | -5 | -2 | -5
CC(C)(C)C(=O)OCCNc1nc(-c2ccccc2)nc2ccccc12 | i | -4 | -6 | -4 | 0
O=C(CN1C(=O)c2ccccc2C1=O)c1ccccc1 | i | 0 | -2 | 7 | -2
COC(=O)C1=C(C)NC(=O)/C1=C\N(C)C | + | 79* | -3 | 43* | -4
O=C(C(NS(=O)(=O)c1cccs1)c1ccccc1)N1CCN(c2ccccc2)CC1 (stereo unspecified) | + | 64* | -3 | 17 | -1
COc1ccc(CN2CC[C@H]3C=CCc4cccc(c43)C2)cc1 | x | x | x | 6 | x
COc1ccc(-n2c(=O)c3c4c(sc3n(CC(=O)NCC3CCCO3)c2=O)CN(C(C)=O)CC4)cc1OC (stereo unspecified) | x | x | x | 4 | x
Cc1ccc(C(=O)N/C(=C/c2ccco2)C(=O)N2CCCCC2)cc1 | i | 0 | 1 | -12 | 0
CC1(C)Cc2c(sc3nc(NCCN4CCOCC4)n4ncnc4c23)CO1 | i | -9 | 16* | -9 | 7
CC(=O)c1ccc(N2CCN(C(=O)c3cc4c(C)nc5ccccc5c4o3)CC2)cc1 | i | -6 | -1 | -15 | 0
COc1ccc(NCc2ccc([N+](=O)[O-])s2)c(OC)c1 | + | 73* | -2 | 9 | -3
CCOC(=O)c1c(=O)n(O)c2ccc(C)cc2[n+]1[O-] | + | 104* | -2 | -54 | -2
CN(C(=S)NC(=O)c1ccccc1)c1c(N)n(Cc2ccccc2)c(=O)[nH]c1=O | i | -8 | -4 | 40* | -1
SMILES | PABP polyA inh | eIF4H FP inh | IMP-1 inh | PABP1 MLLE inh | VIM-2 inhibitor
CC1CN(C(C)C(=O)NC(c2ccccc2)c2ccccc2)CC(C)O1 (stereo unspecified) | i | -8 | -1 | 5 | -3
CCCC#Cc1ccc2c(c1)O[C@H](CN(C)S(=O)(=O)c1cccc(OC)c1)[C@H](C)CN([C@H](C)CO)S2(=O)=O | x | x | x | 15 | x
O=C1/C(=C\c2ccco2)SC(=S)N1c1ccc(O)cc1 | i | 81* | 4 | 25 | 4
COc1cccc(CNc2nc3cc(-c4ccccc4C)sc3c(=O)n2C)c1OC | x | x | x | 16 | x
CS(=O)(=O)N1CCN(C(=S)NCc2ccc(Cl)cc2)CC1 | + | 82* | -1 | -120 | -1
O=C(c1cccc(S(=O)(=O)NCc2ccccc2)c1)N1CCN(c2cccc(C(F)(F)F)c2)CC1 | + | 16 | -4 | 12 | -3
CCN1CCc2c(sc(NC(=O)Cc3ccccc3)c2C(N)=O)C1 | i | -5 | 0 | -8 | -2
N#CC1=C(S)N(c2ccccc2)C(c2ccc(-c3ccccc3Cl)o2)NC1=O (stereo unspecified) | i | 8 | 12* | -8 | 2
O=C1NC(=S)S/C1=C\c1ccc(SCc2ccco2)o1 | i | 95 | 9.7* | 3 | 4
Cc1ccccc1NC(=O)C1c2cccc[n+]2CC(=O)N1c1c(C)cccc1C (stereo unspecified) | i | -1 | 14* | -83 | -1
O=C1c2ccccc2-c2n[nH]c3cccc1c23 | x | x | x | 73* | x
O=C(NCCc1ccccc1)C(=O)NCC1CCCO1 (stereo unspecified) | i | -9 | -5 | 5 | -3
Cc1cc(-c2nn(C)c(=O)c3ccccc23)cc(C)c1O | i | -6 | -1 | -7 | 9.2*
O=C(NN=C1CCN(Cc2ccccc2)CC1)c1cc2ccccc2cc1O | + | 97* | -2 | 4 | 1
CN(c1ncc(C(F)(F)F)cc1Cl)N1C(=O)c2cccc([N+](=O)[O-])c2C1=O | i | -7 | 37* | -9 | -4
NC(=S)Nc1ccc(S(=O)(=O)c2ccc(NC(N)=S)cc2)cc1 | i | -14 | 11* | 43* | -5
COc1cc([C@@H]2C[C@H]3CN(c4ccccc4)C(=O)[C@]34CCCN24)cc(OC)c1OC | i | 58 | -1 | -18 | -2
N=c1c(C(=O)NCc2ccc(F)cc2)cc2c(=O)n3ccccc3nc2n1Cc1ccco1 | i | 48 | -3 | -18 | -1
O=C(O)c1ccc2cccnc2c1O | i | 2 | 0 | 9 | 10*
COc1cc(-c2c(C(C)=O)c(C)nc3c2C(=O)c2ccccc2-3)cc(OC)c1OC | i | 7 | 1 | -4 | 2
NC(=O)c1ccc(Cl)c2ccccc12 | i | 7 | 15* | 15 | -1
COC1=C(c2ccccc2)C(=O)c2ccccc2C1=O | i | 1 | -2 | 49* | -1
CC(Nc1cc(N2CCN(S(=O)(=O)N(C)C)CC2)ccc1[N+](=O)[O-])c1ccccc1 (stereo unspecified) | + | 77* | -2 | 4 | -3
O=C(NCc1ccccc1Cl)C1CCCN(S(=O)(=O)c2cccc3nsnc23)C1 (stereo unspecified) | i | -7 | -4 | 10 | -4
O=C(COC(=O)c1ccccc1OCc1ccccc1Cl)NCC1CCCO1 (stereo unspecified) | x | x | x | -6 | x
COc1ccc2c(c1)c(=O)oc1cc(OCC(=O)NC3CC3)ccc12 | i | 6 | -4 | -1 | -3
